Entries after “also recorded” stand apart in the source; their conditions may differ.
Experiments:
T cell clone BDC-2.5 = test: IFN-γ response of T cell clone BDC-2.5; type: cell-based, NOD mouse; settings: ChgA-derived peptides 5–500 μM; two experiments, single measurements (Fig. 6a,c)
Procedure, shortened: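 Cultures held 2 × 10⁴ BDC-2.5 T cells and 2.5 × 10⁴ NOD peritoneal exudate cells as I-A^g7 APCs. Chromogranin A-derived peptides were added at 5–500 μM. Controls were beta cell tumor membrane preparation, a positive mimotope peptide and an irrelevant moth cytochrome c peptide. IFN-γ was measured by specific ELISA. Two experiments, single measurement per concentration. Stimulatory capacity was calculated relative to the reference peptide.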

I-A^g7 = test: Peptide binding to I-A^g7; design: species or system NOD mouse; settings: inhibition of bio-pHEL (11 μM) binding to soluble I-A^g7, pH 5.6, overnight, 21°C, ELISA; average of two experiments (Fig. 6b,c)
Procedure, shortened: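 Soluble I-A^g7 carrying covalently linked pHEL, thrombin-treated to cleave the peptide linker. Diluted in PBS, captured on OX6-coated wells, washed. Bound probe detected with alkaline phosphatase–Extravidin and […]. Controls: mimotope peptide (positive), I-E^k-binding moth cytochrome c peptide (negative). Reported as percent of uninhibited probe binding.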

BDC T cell clones [1] = test: In vitro activation of the BDC T cell clones; type: cell-based, NOD mouse
Procedure, shortened: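 The three BDC clones (2 × 10⁴ responder cells each) were cultured with 2.5 × 10⁴ NOD peritoneal exudate cells as APCs. Soluble synthetic test peptides were titrated alongside a mimotope peptide and beta cell tumor membrane preparation as the control antigen. IFN-γ (ng/ml) was measured by specific ELISA. At least two separate experiments, single measurement at each peptide concentration.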

BDC T cell clones [2] = settings: presented in the context of I-A^g7; cited from earlier work

## ED9: WD5 extended by the same 4 amino acids at the N-terminus (EDKRWSRMD)
T cell clone BDC-2.5
  Stimulatory activity on BDC-2.5 (IFN-γ response): failed to stimulate BDC-2.5
I-A^g7
  Binding to I-A^g7: did not bind to I-A^g7

## EE18: WE14 extended by 4 amino acids at the N-terminus (EDKRWSRMDQLAKELTAE)
T cell clone BDC-2.5
  Stimulatory activity on BDC-2.5 (IFN-γ response): eliminated the BDC-2.5 response
I-A^g7
  Binding to I-A^g7: no effect on I-A^g7 binding

## RLGLWVRME [pS3]
BDC T cell clones [1]; pS3 vs synthetic WE14
  Potency in activating the BDC clones relative to WE14: at least 1000 fold

## WA8: C-terminal truncation of WE14 (WSRMDQLA)
T cell clone BDC-2.5
  Stimulatory activity on BDC-2.5 (IFN-γ response): decreasing stimulatory activity

## WL11: WE14 truncated by 3 C-terminal amino acids (WSRMDQLAKEL)
T cell clone BDC-2.5
  Stimulatory activity on BDC-2.5 (IFN-γ response): decreasing stimulatory activity
I-A^g7
  Binding to I-A^g7: reduced binding to a level indistinguishable from the negative control peptide

## WSRMD [WD5]
T cell clone BDC-2.5
  Stimulatory activity on BDC-2.5 (IFN-γ response): lacked any stimulatory activity

## WSRMDQLAKELTAE [WE14]
BDC T cell clones [1]; in vitro, presented by I-A^g7 APCs
  Activation of the BDC T cell clones: activated the ChgA-specific T cell clones in vitro; also recorded: potently stimulated all three of the BDC clones; also recorded: the clones were activated
BDC T cell clones [1]; synthetic WE14 vs β-Mem
  Potency relative to beta cell (tumor) antigen preparation: considerably less potent than the antigen preparation from the beta cell adenoma tumor
I-A^g7
  Binding to I-A^g7: bound to I-A^g7, although not nearly as well as the pS3 mimotope; also recorded: bound I-A^g7

## insulin: insulin, to which the BDC clones are not responsive
BDC T cell clones [2]
  Response of BDC clones in vitro: not responsive

From paper PMC3166626 (Nature immunology, 2010)
